# This is a sample that favours compounds with a hit; in the whole collection about 5.8% have one here.
# RBBP9 inh – inhibitors of human serine hydrolase RBBP9; O75884; recombinant RBBP9, FP-Rh probe fluorescence polarization; inhibition, % at 7.94 µM; 220,000 compounds, 0.2% hits;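 active means inhibition above the campaign mean of all tested compounds plus 3 SD, cut at about 14% in these data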;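 further: plate controls were DMSO wells with RBBP9 for no effect and wells lacking RBBP9 protein for full effect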
#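 Test system – recombinant human RBBP9 · Input – RBBP9 2.5 µM in dispensing solution, pre-mixing · Medium – Tris buffer pH 8.0, NaCl, Pluronic · Schedule – preincubation 30 min plus labeling 45 min at 25 °C · Measured by – fluorescence polarization · Measure – % inhibition · Controls – DMSO and no-protein wells · Replicates – one well per compound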
# KCC2 mod – modulators of human KCC2 chloride dependent transport | Q9H2X9 | AID 1456 | KCC2 cells, thallium flux FluoZin-2 fluorescence | B-score of Tl+ flux slope (higher = more flux/activation; lower = inhibition) at 10 µM | 190,000 compounds, 2.2% hits;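 active means thallium flux slope and its plate-corrected score both differing from the plate sample mean at a set confidence after two filtering rounds, in either direction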;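 further: slope of fluorescence scaled to starting intensity during 10 to 20 s after thallium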
# 14-3-3 Bad PPI – disrupts binding of bovine 14-3-3 zeta to phospho-Bad peptide. P63103. TR-FRET 14-3-3zeta/Dy647-pBad peptide displacement, 1 h. inhibition, % at 21.7 µM. 220,000 compounds, 0.71% hits;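 active means inhibition above about 70%, limit read from the data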;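 further: 0% = full 14-3-3 plus peptide FRET controls and 100% = background without 14-3-3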
# Target sequence (P63103 whole entry, looked up): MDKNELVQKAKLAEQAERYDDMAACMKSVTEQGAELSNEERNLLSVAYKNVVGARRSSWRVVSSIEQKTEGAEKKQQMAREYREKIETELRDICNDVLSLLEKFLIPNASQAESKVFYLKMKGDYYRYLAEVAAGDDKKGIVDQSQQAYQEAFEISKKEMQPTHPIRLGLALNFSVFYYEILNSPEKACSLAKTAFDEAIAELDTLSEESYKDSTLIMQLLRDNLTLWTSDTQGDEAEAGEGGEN
# p47phox inh – inhibitors of human p47phox binding | 220,000 compounds, 0.53% hits | inhibition, % at 24.7 µM | P14598 | AID 1274 | p47phox/p22phox peptide binding, fluorescence polarization, 2 h;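 active means inhibition above about 30%, limit read from the data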;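 further: 0% = p47phox with labelled peptide and 100% = labelled peptide alone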
# Target sequence (P14598 whole entry, looked up): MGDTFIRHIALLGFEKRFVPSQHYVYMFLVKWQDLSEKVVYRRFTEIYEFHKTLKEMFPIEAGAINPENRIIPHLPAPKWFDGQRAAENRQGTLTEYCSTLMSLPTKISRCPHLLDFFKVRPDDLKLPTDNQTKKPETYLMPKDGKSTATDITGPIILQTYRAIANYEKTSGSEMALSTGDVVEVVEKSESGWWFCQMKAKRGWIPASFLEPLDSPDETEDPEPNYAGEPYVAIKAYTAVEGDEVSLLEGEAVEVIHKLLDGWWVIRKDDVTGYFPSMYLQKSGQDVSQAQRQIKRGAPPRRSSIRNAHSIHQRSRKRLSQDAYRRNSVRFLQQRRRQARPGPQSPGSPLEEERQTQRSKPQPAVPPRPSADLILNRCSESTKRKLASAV
# ROMK primary – modulates human ROMK potassium channel activity; P48048; Tet-inducible ROMK, thallium flux fluorescence; actives lie on both sides; B-score at 10 µM; 130,000 compounds, 2% hits; AID 1918;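 active means signal ratio slope over the read window, or its plate-corrected B-score, at least 3 SD from the plate mean, either direction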;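 further: B-score of the F/F0 ratio slope over 7 to 12 s after thallium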
# WT yeast gro inh – growth inhibition of WT yeast, mitochondrial fusion screen; 190,000 compounds, 2.1% hits; inhibition, % at 10 µM; mitochondrial fusion phenotypic screen, WT strain; in the data active means inhibition above about 58%; tested in S. cerevisiae
# Starred values were filed as active, the others as inactive; . = not tested or not shown; [ ] = remark or other dose.
SMILES,RBBP9 inh,KCC2 mod,14-3-3 Bad PPI,p47phox inh,ROMK primary,WT yeast gro inh
Nc1ccc(C2=Nc3cccc4cccc(c34)N2)cc1,9,-1.2,9,15,.,-6
c1ccc2c(c1)oc1c(NCc3ccc4c(c3)OCO4)ncnc12,-11,-5.1*,18,-13,-2.4,2
CS(=O)(=O)N1CCN(Cc2ccc(C(F)(F)F)cc2)CC1,-5,0.21,81*,8,-0.0042,14
c1ccc(-c2nc(NCc3ccco3)c3oc4ccccc4c3n2)cc1,-34,0.53,73*,-52,.,-6
CCn1[nH]c(=O)c(=Nc2c(C)n(C)n(-c3ccccc3)c2=O)cc1-c1ccc(Cl)cc1,2,-0.75,91*[fluorescence artefact?],-13,-0.065,-5
O=C(CSc1nnc(-c2ccc(F)cc2)o1)c1ccc2c(c1)OCCO2,-10,-0.92,0,-1,1.1,18
COc1ccc(/C=N/N2C(=O)C3C4C=CC(CC4)C3C2=O)c(OC)c1 (centres undefined),1,0.74,5,2,0.32,-12
CC(C)(C)C(=O)NC(=S)NNC(=O)c1sc2ccccc2c1Cl,-4,48*,3,-9,7.3*,75*
CCn1cc(CNC(=O)c2cc(COc3ccc(F)cc3F)on2)cn1,-9,.,-11,-3,-0.53,-11
CC(C)COc1ccc(CNC(=S)NCc2ccccc2)cc1,-3,-0.11,2,-12,-0.11,69*
COc1ccc2oc(=O)c(-c3csc(Nc4cccc(O)c4)n3)cc2c1,1,-1.1,1,-36,-0.18,74*
CC12CCC(c3c(C(=O)O)nn(-c4ccc(F)cc4)c31)C2(C)C (centres undefined),1,0.87,-6,-12,0.81,59*
O=C(COc1ccccc1Cl)NC(=S)N1CCc2ccccc21,1,37*,-11,-14,-0.5,11
O=C(O)c1ccccc1N/C=C\[N+](=O)[O-],-7,-0.41,7,-4,0.28,4
Cc1ccc(C(C(=O)NC(C)(C)C)N(Cc2cccs2)C(=O)c2ccc3c(c2)OCCO3)cc1 (centres undefined),-2,-1.7,1,52*,-0.74,72*
Cc1nc(NC(=O)c2ccc(Cl)cc2)sc1-c1csc(Nc2cccc(F)c2)n1,-7,.,73*,158*,.,23
O=C(c1nc2ccccn2c1CNCCCn1cccn1)N1CCCC1,-2,1.2,-2,4,0.19,1
C=CCOc1ccc2ccccc2c1CNCCCN1CCOCC1,3,0.038,61,-52,.,64*
COc1ccc(OCC(=O)Nc2c3c(nn2C(C)(C)C)CSC3)cc1,-8,-1.5,-5,-22,-0.36,-17
Cc1nnsc1-c1nnc(SCC(=O)c2ccccc2)n1C1CC1,3,-0.28,1,5,.,.
O=C(NC(=S)Nc1cccnc1)c1cc2ccccc2o1,-8,88*,-4,-4,3.5*,-4
CC1(C)CC(=O)C2=C(C1)OC(N)=C(C#N)C2c1cc2c(cc1[N+](=O)[O-])OCO2 (centres undefined),-2,-0.12,-17,25,-0.46,-25
COc1cccc(C(=O)Nc2cccc(-c3ccc4nncn4n3)c2)c1OC,-9,-1.6,-9,-9,-0.11,-10
O=[N+]([O-])c1ccc(OC(F)F)c(/C=N/n2cnnc2)c1,11,-0.31,1,-13,.,.
O=C(COc1ccccc1)Nc1ccncc1,5,-0.19,0,-1,-0.066,5
SMILES,RBBP9 inh,KCC2 mod,14-3-3 Bad PPI,p47phox inh,ROMK primary,WT yeast gro inh
S=C(Nc1cccc(Cl)c1)N(CCCN1CCCC1)Cc1cccn1Cc1ccc(Cl)cc1,-2,0.29,25,43*,.,81*
CC(C)N(Cc1ccccc1)C(=S)NC(=O)C1(C)CC1(Cl)Cl (centres undefined),-4,85*,-5,-13,5.1*,26
C=C(C)COc1ccc(-c2nc(N)nc(C)c2Oc2ccccc2OC)c(O)c1,-7,1.1,-16,-37,.,73*
O=C(COc1ccc([N+](=O)[O-])cc1Cl)N1CCOCC1,-5,0.56,11,-10,.,.
Cc1cc(=O)oc2cc(OS(C)(=O)=O)ccc12,-6,1.2,6,-6,0.31,-3
Cc1noc(C)c1CS(=O)(=O)c1ccc([N+](=O)[O-])cc1,7,.,1,3,1.3,-1
CCN(CC(=O)NCc1ccc(Cl)cc1)S(=O)(=O)c1ccc(NC(C)=O)cc1,-6,0.05,2,-1,0.088,6
O=C(Cn1cnc2c(nnn2Cc2ccc(Cl)cc2)c1=O)c1ccccc1,-9,-2.6,35,-8,.,-10
CO/N=C(\Cn1ncc(NC2CCCCC2)c(Br)c1=O)c1ccc(Cl)cc1,-6,-0.0047,-3,3,-0.53,71*
Cc1nn2c(N3CCN(c4ccccn4)CC3)cc(C(C)C)nc2c1-c1ccccc1,-8,.,-20,-9,.,97*
COc1ccc(CN2CCN(C(=O)CC(C)C)CC2)cc1OC,-2,0.73,74*,-3,.,0
Cc1ccc(C(=O)CSc2nnc(-c3c[nH]c4ccccc34)o2)cc1,-3,.,-8,-12,.,8
COc1ccc(C2CC(c3ccccc3)=NN2C(=O)COC(=O)C2(C)CC2(Cl)Cl)cc1 (centres undefined),-8,0.75,-13,1,.,72*
N#CC1=C(N)OC2=C(CN(Cc3ccccc3)C/C2=C\c2cccnc2)C1c1cccnc1 (centres undefined),-3,.,-12,123*,0.069,4
COc1ccccc1C1C=C(c2ccc(Cl)cc2)Nc2nc(NS(C)(=O)=O)nn21 (centres undefined),-9,0.8,-7,-10,.,-7
Cc1ccc(C(OCCN(C)C)c2cccc(C(F)(F)F)c2)cc1 (centres undefined),-5,0.31,-2,-5,-2.6,1
CC[C@@H]1C=C(C)C[C@H](C)C[C@H](OC)[C@H]2O[C@@](O)(C(=O)C(=O)N3CCCC[C@H]3C(=O)O[C@H](/C(C)=C/[C@@H]3CC[C@@H](O)[C@H](OC)C3)[C@H](C)[C@@H](O)CC1=O)[C@H](C)C[C@@H]2OC,-5,-0.64,-9,-3,-3.6*,31
CC1CCN(c2nc(N3CCCCC3)nc(N3CCCCC3)n2)CC1,5,.,-20,-4,.,38
CCn1c(SCC(=O)NC(=O)NCc2ccco2)nc2sc(C)c(C)c2c1=O,-7,16*,3,-23,0.76,7
CN(C)S(=O)(=O)c1cccc(-c2nnc3n2CCCCC3)c1,1,-0.056,2,1,.,.
N#CC1=C(N)NC(SCC(=O)Nc2ccc(Br)cc2)=C(C#N)C12CCCCC2,-12,-4.9*,-7,-22,-2.3,20
Cc1cc(C)n2nc(S(=O)(=O)NC(C)(C)C)nc2n1,-12,0.05,-18,-6,-0.013,3
COc1cc(CN2CCC(C(=O)N3CCC(C)CC3)CC2)cc(Br)c1O,1,0.011,79*,-5,.,8
CNc1nc(-c2ccccc2)nc(-c2ccc(OC)cc2)c1C#N,-5,0.057,-3,1,-0.78,7
CN1/C(=C\C=Nc2ccc3ccccc3c2)C(C)(C)c2ccccc21,0,.,43,-29,.,77*

# High-throughput results: PubChem, several laboratories
